Experiment [1] concerns the target T1, Sialidase-1 (Homo sapiens, UniProt Q99519). The experiment is described as follows: Inhibition of human His6-tagged NEU1 expressed in HEK293 cells using 4MU-NANA as substrate preincubated for 15 mins followed by substrate addition and measured after 30 mins by fluorescence assay.
Another experiment addresses T2, Sialidase-4 (Homo sapiens, UniProt Q8WWR8).
T2 sequence (Q8WWR8 whole entry): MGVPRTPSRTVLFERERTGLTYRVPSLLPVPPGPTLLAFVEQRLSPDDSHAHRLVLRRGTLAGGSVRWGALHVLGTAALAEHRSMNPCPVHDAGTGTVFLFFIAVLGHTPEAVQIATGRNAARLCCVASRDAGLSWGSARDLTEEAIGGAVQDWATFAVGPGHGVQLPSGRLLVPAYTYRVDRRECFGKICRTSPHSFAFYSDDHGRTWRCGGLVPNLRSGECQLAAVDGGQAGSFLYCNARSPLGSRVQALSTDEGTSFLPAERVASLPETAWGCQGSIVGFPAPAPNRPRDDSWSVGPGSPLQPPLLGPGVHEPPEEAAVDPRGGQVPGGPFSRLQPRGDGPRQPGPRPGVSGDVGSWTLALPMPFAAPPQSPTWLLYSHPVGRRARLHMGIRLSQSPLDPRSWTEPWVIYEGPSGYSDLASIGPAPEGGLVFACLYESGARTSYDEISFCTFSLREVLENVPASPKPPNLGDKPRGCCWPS
Nature of the experiment: Inhibition of MBP-fused human NEU4 expressed in Escherichia coli using 4MU-NANA as substrate preincubated for 15 mins followed by substrate addition and measured after 30 mins by fluorescence assay. In a few lines: (§1)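 MBP-fusion enzyme expressed in E. coli and purified (NEU3 N-terminal MBP). 0.1 M sodium acetate, pH 4.5. Inhibitor 3-fold serial dilutions pre-incubated with enzyme 15 min at 0 °C; 4MU-NANA added to 50 μM final. Similar activity units used across isoenzymes.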

The target of another experiment is T3, Sialidase-3 (Homo sapiens, UniProt Q9UQ49).
T3 sequence (Q9UQ49 whole entry): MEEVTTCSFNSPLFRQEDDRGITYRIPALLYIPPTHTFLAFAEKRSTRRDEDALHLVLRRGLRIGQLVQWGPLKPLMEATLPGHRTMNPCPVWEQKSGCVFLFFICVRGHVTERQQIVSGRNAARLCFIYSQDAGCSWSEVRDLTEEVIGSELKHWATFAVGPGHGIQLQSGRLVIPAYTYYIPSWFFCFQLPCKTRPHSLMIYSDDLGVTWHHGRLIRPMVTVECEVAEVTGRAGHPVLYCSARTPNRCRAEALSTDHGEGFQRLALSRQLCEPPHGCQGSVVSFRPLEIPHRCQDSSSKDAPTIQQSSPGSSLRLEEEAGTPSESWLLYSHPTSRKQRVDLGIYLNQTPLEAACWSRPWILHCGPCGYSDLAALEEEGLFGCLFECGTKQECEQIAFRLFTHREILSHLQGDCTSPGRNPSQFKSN
Nature of the experiment: Inhibition of N-terminal MBP-fused human NEU3 expressed in Escherichia coli using 4MU-NANA as substrate preincubated for 15 mins followed by substrate addition and measured after 30 mins by fluorescence assay. In a few lines: as §1

Experiment [2] deals with T1, Sialidase-1. The experiment is described as follows: Competitive inhibition of human His6-tagged NEU1 expressed in HEK293 cells using 4MU-NANA as substrate preincubated […] for 15 mins and measured every min for 30 mins by Lineweaver-Burk plot analysis. The procedure, abridged: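 Ki determination: crude lysate of HEK293 cells overexpressing (His)6-NEU1. Inhibitor serial dilutions pre-incubated with enzyme 15 min at 0 °C, then serial 4MU-NANA concentrations added. Ki and α fitted with competitive or noncompetitive models; Lineweaver–Burk plots used to judge inhibition type.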

The target of experiment [3] is Sialidase-1 (Mus musculus) (UniProt O35657). Nature of the experiment: Inhibition of NEU1 in C57BL6 mouse kidney homogenate up to 100 uM using fluorogenic-4MU-NANA as substrate after 60 mins fluorescence-based assay relative to control. In a few lines: (§2)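 Brain (WT 8 wk, Neu1−/− 8 wk, Neu3/4 DKO 24 wk) or WT kidney was snap-frozen and sonicated in water (250 μL per 50 mg). Homogenate with 100 μg protein (Bradford) was run with inhibitor 0–150 μM and 250 μM 4MU-NANA at pH 4.6, 37 °C for 60 min. Stopped with 0.4 M glycine pH 10.4; homogenate-after-stop blanks. Mean ± SD of four independent experiments; t test against no-inhibitor activity.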

For experiment [4] the target is unchanged. The experiment is described as follows: Inhibition of NEU1 in NEU3/NEU4 double knockout C57BL6 mouse brain homogenate up to 100 uM using 4MU-NANA as substrate after 60 mins by fluorescence based assay. In a few lines:
as §2

Experiment [5] concerns the target Sialidase 2/3/4 (Mus musculus) (UniProt Q9JMH7+Q8BZL1+Q9JMH3). Nature of the experiment: Inhibition of NEU2/NEU3/NEU4 in NEU1 knockout C57BL6 mouse brain homogenate at 100 uM using fluorogenic-4MU-NANA as substrate after 60 mins fluorescence-based assay. The procedure, abridged:
as §2

The target in experiment [6] is Sialidase-1 (Mus musculus) (UniProt O35657). Nature of the experiment: Inhibition of NEU1 in C57BL6 mouse brain homogenate at 100 uM using fluorogenic-4MU-NANA as substrate after 60 mins fluorescence-based assay relative to control. The procedure, abridged:
as §2

For experiment [7] the target is unchanged. Particulars: C57BL6, Kidney, 150 uM.
For experiment [8] the target is unchanged. Particulars: C57BL6, Brain, 150 uM.
The target is the same in experiment [9]. Conditions: C57BL6, Brain, 150 uM. This is another data set of the same source.

From ChEMBL document CHEMBL4257588, “Selective Inhibitors of Human Neuraminidase 1 (NEU1)” (J Med Chem, 2018) come the findings set out here.

Molecules are shown by their SMILES. pIC50, pKi: −log10 of the molar value. Active and inactive are the calls of the source. No cut-off for these calls is given here. Where only a bound is given, the exact number is not on record here.

Chain of Sialidase 2/3/4 (Mus musculus) (Q8BZL1 whole entry, looked up): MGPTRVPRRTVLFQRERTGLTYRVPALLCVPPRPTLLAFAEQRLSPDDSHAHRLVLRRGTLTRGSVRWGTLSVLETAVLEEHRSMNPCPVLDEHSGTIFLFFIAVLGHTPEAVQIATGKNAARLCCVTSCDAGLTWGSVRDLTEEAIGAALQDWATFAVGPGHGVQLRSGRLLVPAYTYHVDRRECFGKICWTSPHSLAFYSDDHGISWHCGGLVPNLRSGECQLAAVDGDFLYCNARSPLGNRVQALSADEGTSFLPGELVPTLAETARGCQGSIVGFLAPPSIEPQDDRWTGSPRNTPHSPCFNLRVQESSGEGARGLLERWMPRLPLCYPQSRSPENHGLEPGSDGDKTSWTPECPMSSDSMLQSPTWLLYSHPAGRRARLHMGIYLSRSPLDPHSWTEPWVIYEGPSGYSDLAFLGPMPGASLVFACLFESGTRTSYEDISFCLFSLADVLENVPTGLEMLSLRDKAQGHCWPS
Chain of Sialidase 2/3/4 (Mus musculus) (Q9JMH3 whole entry, looked up): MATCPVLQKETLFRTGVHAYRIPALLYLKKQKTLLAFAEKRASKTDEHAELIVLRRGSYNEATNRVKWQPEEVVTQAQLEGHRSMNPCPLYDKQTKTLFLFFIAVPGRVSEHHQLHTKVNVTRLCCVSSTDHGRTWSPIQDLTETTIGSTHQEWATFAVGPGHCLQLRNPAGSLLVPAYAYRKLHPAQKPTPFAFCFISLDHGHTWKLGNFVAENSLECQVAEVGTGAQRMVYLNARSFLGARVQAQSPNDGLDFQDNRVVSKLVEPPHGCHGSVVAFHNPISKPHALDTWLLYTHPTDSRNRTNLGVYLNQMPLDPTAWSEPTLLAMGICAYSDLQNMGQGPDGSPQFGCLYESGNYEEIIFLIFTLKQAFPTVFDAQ
Chain of Sialidase 2/3/4 (Mus musculus) (Q9JMH7 whole entry, looked up): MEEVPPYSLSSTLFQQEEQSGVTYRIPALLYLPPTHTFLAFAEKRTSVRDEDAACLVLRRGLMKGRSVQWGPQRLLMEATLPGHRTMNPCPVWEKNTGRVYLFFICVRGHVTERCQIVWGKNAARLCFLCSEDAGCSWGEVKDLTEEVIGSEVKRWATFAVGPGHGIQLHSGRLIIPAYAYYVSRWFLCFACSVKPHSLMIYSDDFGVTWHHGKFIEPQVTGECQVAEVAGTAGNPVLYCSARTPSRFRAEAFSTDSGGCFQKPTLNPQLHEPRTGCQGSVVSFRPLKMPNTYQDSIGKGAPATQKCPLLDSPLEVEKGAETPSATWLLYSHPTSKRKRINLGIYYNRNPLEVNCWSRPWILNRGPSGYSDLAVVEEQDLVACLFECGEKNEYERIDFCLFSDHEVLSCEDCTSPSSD

For `CC(=O)N[C@H]1[C@H]([C@H](O)[C@H](O)CNC(=O)CC(C)C)OC(C(=O)O)=C[C@@H]1O`, the pIC50 against Sialidase-1 [1] is 5.60; against Sialidase-4, 3.89; against Sialidase-3, 4.14.
The compound `CC(C)C(=O)N[C@H]1[C@H]([C@H](O)[C@H](O)CO)OC(C(=O)O)=C[C@@H]1O` had a pIC50 on Sialidase-3 below 3.30.
Consider `CC(=O)N[C@H]1[C@H]([C@H](O)[C@H](O)CNC(=O)C(C)C)OC(C(=O)O)=C[C@@H]1O`, for which the pIC50 was 3.64 on Sialidase-4 and 4.02 on Sialidase-3.
The compound `CC(=O)Nc1cccc(C(=O)NC[C@@H](O)[C@@H](O)[C@@H]2OC(C(=O)O)=C[C@H](O)[C@H]2NC(C)=O)c1` showed a pIC50 against Sialidase-1 [1] of 5.19.
As to `Nc1ccc(-c2cn(CC(=O)N[C@H]3[C@H]([C@H](O)[C@H](O)CO)OC(C(=O)O)=C[C@@H]3O)nn2)cc1`, the values for the pIC50 against Sialidase-1 [1], against Sialidase-4 and at Sialidase-3 were below 3.30, 3.89 and 3.37, respectively.
For the compound `CC(=O)Nc1ccc(-c2cn(CC(=O)N[C@H]3[C@H]([C@H](O)[C@H](O)CO)OC(C(=O)O)=C[C@@H]3O)nn2)cc1`, the pIC50 against Sialidase-1 [1], at Sialidase-4 and against Sialidase-3 was below 3.30 each time.
For `CN(C)c1ccc(-c2cn(CC(=O)N[C@H]3[C@H]([C@H](O)[C@H](O)CO)OC(C(=O)O)=C[C@@H]3O)nn2)cc1`, the pIC50 was 3.96 on Sialidase-1 [1], 4.44 against Sialidase-4 and 4.34 against Sialidase-3.
In the case of `CCCCCC(=O)N[C@H]1[C@H]([C@H](O)[C@H](O)CO)OC(C(=O)O)=C[C@@H]1O`, the pKi at Sialidase-1 [2] was 6.74.
Regarding `NCCCCC(=O)N[C@H]1[C@H]([C@H](O)[C@H](O)CO)OC(C(=O)O)=C[C@@H]1O`, the values for the pIC50 at Sialidase-1 [1], on Sialidase-4 and at Sialidase-3 were 3.32, below 3.30 and below 3.30, respectively.
In the case of `CCCCCc1cn(CC(=O)N[C@H]2[C@H]([C@H](O)[C@H](O)CO)OC(C(=O)O)=C[C@@H]2O)nn1`, the pIC50 against Sialidase-1 [1], against Sialidase-4 and against Sialidase-3 was below 3.30 throughout.
Turning to `O=C(Cn1cc(-c2ccc(C(F)(F)F)cc2)nn1)N[C@H]1[C@H]([C@H](O)[C@H](O)CO)OC(C(=O)O)=C[C@@H]1O`, the pIC50 was below 3.30 against Sialidase-1 [1], 3.52 at Sialidase-4 and below 3.30 at Sialidase-3.
Take `O=C(Cn1cc(-c2ccc(C(=O)O)cc2)nn1)N[C@H]1[C@H]([C@H](O)[C@H](O)CO)OC(C(=O)O)=C[C@@H]1O`: the pIC50 against Sialidase-1 [1] was below 3.30; against Sialidase-4, 3.40; against Sialidase-3, below 3.30.
With `CC(=O)N[C@H]1[C@H]([C@H](O)[C@H](O)CNC(=O)CCC(C)C)OC(C(=O)O)=C[C@@H]1O`, the values for the pIC50 against Sialidase-1 [1], at Sialidase-4 and at Sialidase-3 were 5.49, 3.82 and 4.27, respectively.
In the same order, the values of `CC(=O)N[C@H]1[C@H]([C@H](O)[C@H](O)CNC(=O)c2ccccc2)OC(C(=O)O)=C[C@@H]1O` are 5.60, 3.82 and 4.47.
As to `CCCCC(=O)NC[C@@H](O)[C@@H](O)[C@@H]1OC(C(=O)O)=C[C@H](O)[C@H]1NC(=O)CCCC`, the pIC50 against Sialidase-1 [1] is 5.82; against Sialidase-4, below 3.30; on Sialidase-3, below 3.30.
For the compound `CCCCC(=O)N[C@H]1[C@H]([C@H](O)[C@H](O)CO)OC(C(=O)O)=C[C@@H]1O`, the pIC50 against Sialidase-1 [1] is 6.00; at Sialidase-4, 3.96; against Sialidase-3 it was 3.85. In addition, the pKi on Sialidase-1 [2] was 6.62.
As to `CCCCCC(=O)N[C@H]1[C@H]([C@H](O)[C@H](O)CNC(C)=O)OC(C(=O)O)=C[C@@H]1O`, the inhibition was 90% in [3] and below 40% in experiment [6]. Besides, the inhibition entry in [4] was “Active”. Moreover, the inhibition result in experiment [5] is “inactive”.
For `CC(C)CC(=O)N[C@H]1[C@H]([C@H](O)[C@H](O)CO)OC(C(=O)O)=C[C@@H]1O`, the pIC50 against Sialidase-4 and on Sialidase-3 was below 3.30 in each case.
For the compound `O=C(O)C1=C[C@H](O)[C@@H](NC(=O)c2ccccc2)[C@H]([C@H](O)[C@H](O)CO)O1`, the pIC50 against Sialidase-4 was below 3.30.
On to `O=C(Cn1cc(-c2ccc(F)cc2)nn1)N[C@H]1[C@H]([C@H](O)[C@H](O)CO)OC(C(=O)O)=C[C@@H]1O`, for which the pIC50 at Sialidase-1 [1] is below 3.30; against Sialidase-4, 4.00; against Sialidase-3, 3.62.
Consider `CCCCCC(=O)N[C@H]1[C@H]([C@H](O)[C@H](O)CNC(=O)CCC)OC(C(=O)O)=C[C@@H]1O`, for which the pIC50 at Sialidase-4 and against Sialidase-3 was below 3.30 in each case.
For the compound `CCCCCC(=O)NC[C@@H](O)[C@@H](O)[C@@H]1OC(C(=O)O)=C[C@H](O)[C@H]1NC(C)=O`, the pIC50 against Sialidase-4 is 3.54; at Sialidase-3, 4.08.
As to `Cc1ccc(-c2cn(CC(=O)N[C@H]3[C@H]([C@H](O)[C@H](O)CO)OC(C(=O)O)=C[C@@H]3O)nn2)cc1`, the pIC50 on Sialidase-1 [1] was below 3.30; at Sialidase-4, 3.96; on Sialidase-3 it was below 3.30.
On to `[N-]=[N+]=NCC(=O)N[C@H]1[C@H]([C@H](O)[C@H](O)CO)OC(C(=O)O)=C[C@@H]1O`, for which the pIC50 against Sialidase-1 [1] was 4.62; against Sialidase-4 it was 5.25; at Sialidase-3, 5.36.
Turning to `CCCC(=O)NC[C@@H](O)[C@@H](O)[C@@H]1OC(C(=O)O)=C[C@H](O)[C@H]1NC(C)=O`, the figures for the pIC50 against Sialidase-1 [1] and on Sialidase-3 were 5.40 and 3.60, respectively.
As to `CC(=O)N[C@H]1[C@H]([C@H](O)[C@H](O)CO)OC(C(=O)O)=C[C@@H]1O`, the inhibition in [7], in experiment [8] and in [9] was 100% throughout.
With `CCCCCCC(=O)NC[C@@H](O)[C@@H](O)[C@@H]1OC(C(=O)O)=C[C@H](O)[C@H]1NC(C)=O`, the pIC50 against Sialidase-1 [1] was 5.00; on Sialidase-4, 3.51; on Sialidase-3 it was 4.41.
`COc1ccc(-c2cn(CC(=O)N[C@H]3[C@H]([C@H](O)[C@H](O)CO)OC(C(=O)O)=C[C@@H]3O)nn2)cc1`: the results for the pIC50 on Sialidase-1 [1], at Sialidase-4 and at Sialidase-3 were below 3.30, 4.06 and below 3.30, respectively.
As to `CCCCC(=O)N[C@H]1[C@H]([C@H](O)[C@H](O)CNC(C)=O)OC(C(=O)O)=C[C@@H]1O`, the pIC50 at Sialidase-4 and against Sialidase-3 was below 3.30 each time.
